Data: ChEMBL document CHEMBL1123791, “3'-substituted 2',3'-dideoxynucleoside analogues as potential anti-HIV (HTLV-III/LAV) agents” (J Med Chem, 1987)

Test system: ATH-8 cell line
Assay: Required dose to reduce viability of normal uninfected ATH8 cells.
Type: functional
Details: Homo sapiens, read-out: ID50 (the source's name)

| Structure (SMILES) | IC50 |
| --- | --- |
| Cc1cn(C2CC(Br)C(CO)O2)c(=O)[nH]c1=O (configuration not stated) | 180 µM |
| Cc1cn(C2CC(SCCO)C(CO)O2)c(=O)[nH]c1=O (configuration not stated) | > 100 µM |
| Nc1ncnc2c1ncn2[C@H]1C=C[C@@H](CO)O1 | 52 µM |
| CCO[C@H]1C[C@H](n2cc(C)c(=O)[nH]c2=O)O[C@@H]1CO | > 100 µM |
| Cc1cn([C@H]2C[C@H](OCC(=O)[O-])[C@@H](CO)O2)c(=O)[nH]c1=O.[Na+] | > 100 µM |
| Cc1cn([C@H]2C[C@H](SC#N)[C@@H](CO)O2)c(=O)[nH]c1=O | > 100 µM |

Test system: MT4
Assay: Toxicity was determined by evaluation of cluster morphology and reclustering properties in mock infected MT-4 cells at 125 uM concentration; Range is 10-40
Type: cell-based
Details: human, mt4, 125 µM
Method in brief: (§1)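 Mock-infected MT4 cells were seeded at 2.5×10^5 cells/mL with compound at 125–0.00032 µM and cultured 5 days at 37 °C. Cluster morphology was scored microscopically, then cells were dispersed by pipetting and reclustering read after 4 h. Scoring: ++ >90%, + 10–40%, − <10% toxicity.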

| Structure (SMILES) | Toxicity |
| --- | --- |
| Cc1cn(C2CC(SCCO)C(CO)O2)c(=O)[nH]c1=O (configuration not stated) | 10% |

Test system: MT4
Assay: Toxicity was determined by evaluation of cluster morphology and reclustering properties in mock infected MT-4 cells at 0.2 uM concentration
Type: cell-based
Details: human, mt4, 0.2 µM

| Structure (SMILES) | Toxicity |
| --- | --- |
| Cc1cn(C2CC(Br)C(CO)O2)c(=O)[nH]c1=O (configuration not stated) | < 10% |
| Cc1cn(C2CC(SCCO)C(CO)O2)c(=O)[nH]c1=O (configuration not stated) | < 10% |
| Nc1ncnc2c1ncn2[C@H]1C=C[C@@H](CO)O1 | < 10% |
| CCO[C@H]1C[C@H](n2cc(C)c(=O)[nH]c2=O)O[C@@H]1CO | < 10% |
| Cc1cn([C@H]2C[C@H](OCC(=O)[O-])[C@@H](CO)O2)c(=O)[nH]c1=O.[Na+] | < 10% |
| Cc1cn([C@H]2C[C@H](SC#N)[C@@H](CO)O2)c(=O)[nH]c1=O | < 10% |

Test system: ATH-8 cell line
Assay: Protection of ATH8 cells against the cytopathic effect of HIV.
Type: functional
Details: Homo sapiens, read-out: ED50 (the source's name)

| Structure (SMILES) | EC50 |
| --- | --- |
| Cc1cn(C2CC(Br)C(CO)O2)c(=O)[nH]c1=O (configuration not stated) | > 500 µM |
| CCO[C@H]1C[C@H](n2cc(C)c(=O)[nH]c2=O)O[C@@H]1CO | > 100 µM |
| Cc1cn([C@H]2C[C@H](OCC(=O)[O-])[C@@H](CO)O2)c(=O)[nH]c1=O.[Na+] | > 100 µM |
| Cc1cn([C@H]2C[C@H](SC#N)[C@@H](CO)O2)c(=O)[nH]c1=O | > 100 µM |

Continued, values first:

| EC50 | Structure (SMILES) |
| --- | --- |
| > 100 µM | Cc1cn(C2CC(SCCO)C(CO)O2)c(=O)[nH]c1=O (configuration not stated) |
| 40 µM | Nc1ncnc2c1ncn2[C@H]1C=C[C@@H](CO)O1 |

Test system: MT4
Assay: Toxicity was determined by evaluation of cluster morphology and reclustering properties in mock infected MT-4 cells at 0.00032 uM concentration
Type: cell-based
Details: human, mt4, 0.00032 µM
Method in brief: as §1

| Structure (SMILES) | Toxicity |
| --- | --- |
| Nc1ncnc2c1ncn2[C@H]1C=C[C@@H](CO)O1 | < 10% |

Test system: MT4
Assay: Protection was determined by evaluation of cluster morphology and reclustering properties in […] MT-4 cells at 0.2 uM concentration
Type: functional, Homo sapiens
Details: not given

| Structure (SMILES) | Protection |
| --- | --- |
| Cc1cn(C2CC(Br)C(CO)O2)c(=O)[nH]c1=O (configuration not stated) | <10% |
| Cc1cn(C2CC(SCCO)C(CO)O2)c(=O)[nH]c1=O (configuration not stated) | <10% |
| Nc1ncnc2c1ncn2[C@H]1C=C[C@@H](CO)O1 | <10% |
| CCO[C@H]1C[C@H](n2cc(C)c(=O)[nH]c2=O)O[C@@H]1CO | <10% |
| Cc1cn([C@H]2C[C@H](OCC(=O)[O-])[C@@H](CO)O2)c(=O)[nH]c1=O.[Na+] | <10% |
| Cc1cn([C@H]2C[C@H](SC#N)[C@@H](CO)O2)c(=O)[nH]c1=O | <10% |

Test system: MT4
Assay: Toxicity was determined by evaluation of cluster morphology and reclustering properties in mock infected MT-4 cells at 0.008 uM concentration
Type: cell-based
Details: human, mt4, 0.008 µM
Method in brief: as §1

| Structure (SMILES) | Toxicity |
| --- | --- |
| Nc1ncnc2c1ncn2[C@H]1C=C[C@@H](CO)O1 | < 10% |

Test system: MT4
Assay: Toxicity was determined by evaluation of cluster morphology and reclustering properties in mock infected MT-4 cells at 125 uM concentration
Type: cell-based
Details: human, mt4, 125 µM

| Structure (SMILES) | Toxicity |
| --- | --- |
| Cc1cn(C2CC(Br)C(CO)O2)c(=O)[nH]c1=O (configuration not stated) | > 90% |
| Nc1ncnc2c1ncn2[C@H]1C=C[C@@H](CO)O1 | > 90% |
| CCO[C@H]1C[C@H](n2cc(C)c(=O)[nH]c2=O)O[C@@H]1CO | > 90% |
| Cc1cn([C@H]2C[C@H](OCC(=O)[O-])[C@@H](CO)O2)c(=O)[nH]c1=O.[Na+] | < 10% |
| Cc1cn([C@H]2C[C@H](SC#N)[C@@H](CO)O2)c(=O)[nH]c1=O | > 90% |

Test system: not listed separately
Assay: Therapeutic index (Ratio = ID50/ED50).
Details: not given

| Structure (SMILES) | selectivity ratio |
| --- | --- |
| Cc1cn(C2CC(Br)C(CO)O2)c(=O)[nH]c1=O (configuration not stated) | < 0.4 |
| Nc1ncnc2c1ncn2[C@H]1C=C[C@@H](CO)O1 | 1.3 |

Test system: MT4
Assay: Protection was determined by evaluation of cluster morphology and reclustering properties in […] MT-4 cells at 5 uM concentration; Range is 10-40
Type: functional, Homo sapiens
Details: not given
Method in brief: (§2)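 MT4 cells infected with HIV (300 CCID50/well) were seeded at 2.5×10^5 cells/mL with compound at 125, 5, 0.2, 0.008 or 0.00032 µM and kept 5 days at 37 °C. Clusters were scored microscopically, dispersed by pipetting, and reclustering assessed after 4 h at 37 °C. Scoring: +++ >90% protection.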

| Structure (SMILES) | Protection |
| --- | --- |
| Cc1cn(C2CC(Br)C(CO)O2)c(=O)[nH]c1=O (configuration not stated) | 10% |
| CCO[C@H]1C[C@H](n2cc(C)c(=O)[nH]c2=O)O[C@@H]1CO | 10% |
| Cc1cn([C@H]2C[C@H](SC#N)[C@@H](CO)O2)c(=O)[nH]c1=O | 10% |

Test system: MT4
Assay: Protection was determined by evaluation of cluster morphology and reclustering properties in mock infected MT-4 cells at 125 uM concentration
Type: functional, Homo sapiens
Details: in the assay text read “HIV infected” for “mock infected”
Method in brief: as §2

| Structure (SMILES) | Protection |
| --- | --- |
| Nc1ncnc2c1ncn2[C@H]1C=C[C@@H](CO)O1 | <10% |
| Cc1cn([C@H]2C[C@H](OCC(=O)[O-])[C@@H](CO)O2)c(=O)[nH]c1=O.[Na+] | <10% |

Test system: MT4
Assay: Protection was determined by evaluation of cluster morphology and reclustering properties in […] at 0.008 uM concentration.
Type: functional, Homo sapiens
Details: not given

| Structure (SMILES) | Protection |
| --- | --- |
| Cc1cn(C2CC(Br)C(CO)O2)c(=O)[nH]c1=O (configuration not stated) | <10% |
| CCO[C@H]1C[C@H](n2cc(C)c(=O)[nH]c2=O)O[C@@H]1CO | <10% |
| Cc1cn([C@H]2C[C@H](SC#N)[C@@H](CO)O2)c(=O)[nH]c1=O | <10% |

Test system: MT4
Assay: Protection was determined by evaluation of cluster morphology and reclustering properties in mock infected MT-4 cells at 125 uM concentration; Range is 10-40
Type: functional, Homo sapiens
Details: in the assay text read “HIV infected” for “mock infected”
Method in brief: as §2

| Structure (SMILES) | Protection |
| --- | --- |
| Cc1cn(C2CC(SCCO)C(CO)O2)c(=O)[nH]c1=O (configuration not stated) | 10% |

Test system: MT4
Assay: Toxicity was determined by evaluation of cluster morphology and reclustering properties in mock infected MT-4 cells at 5 uM concentration
Type: cell-based
Details: human, mt4, 5 µM
Method in brief: as §1

| Structure (SMILES) | Toxicity |
| --- | --- |
| Cc1cn(C2CC(Br)C(CO)O2)c(=O)[nH]c1=O (configuration not stated) | < 10% |
| Cc1cn(C2CC(SCCO)C(CO)O2)c(=O)[nH]c1=O (configuration not stated) | < 10% |
| Nc1ncnc2c1ncn2[C@H]1C=C[C@@H](CO)O1 | < 10% |
| CCO[C@H]1C[C@H](n2cc(C)c(=O)[nH]c2=O)O[C@@H]1CO | < 10% |
| Cc1cn([C@H]2C[C@H](OCC(=O)[O-])[C@@H](CO)O2)c(=O)[nH]c1=O.[Na+] | < 10% |
| Cc1cn([C@H]2C[C@H](SC#N)[C@@H](CO)O2)c(=O)[nH]c1=O | < 10% |

Test system: MT4
Assay: Protection was determined by evaluation of cluster morphology and reclustering properties in […] MT-4 cells at 5 uM concentration.
Type: functional, Homo sapiens
Details: not given
Method in brief: as §2

| Structure (SMILES) | Protection |
| --- | --- |
| Cc1cn(C2CC(SCCO)C(CO)O2)c(=O)[nH]c1=O (configuration not stated) | <10% |
| Nc1ncnc2c1ncn2[C@H]1C=C[C@@H](CO)O1 | <10% |
| Cc1cn([C@H]2C[C@H](OCC(=O)[O-])[C@@H](CO)O2)c(=O)[nH]c1=O.[Na+] | <10% |
